MMP13 inh: inhibitors of human MMP13; inhibition, % at 4 µM; AID 570; MMP-13 fTHP FRET cleavage, Mca fluorescence; 65,000 compounds, 0.07% hits;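 active = inhibition above the mean of compound-free control plate wells plus 3 SD, cut at about 14% in these data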
Candida biofilm: kills Candida albicans biofilms; 85,000 compounds, 0.14% hits; C. albicans biofilm + clotrimazole, Alamar Blue; inhibition, % at 6 µM;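 active = inhibition above 20%; inactive = inhibition below 20%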;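 note: preformed 24 hr biofilms exposed to compound for 48 hr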
hDAT+cocaine: human DAT dopamine uptake with cocaine, either direction; LLC-PK1 hDAT cells, [14C]-dopamine uptake with cocaine IC80; actives deviate in either direction; B-score at 10 µM; AID 449768; 110,000 compounds, 1.3% hits;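 active = Z score or B-score, a plate-position-corrected score, falls beyond the plate's 99.7% confidence bounds, in either direction; inactive = both scores lie inside the 99.7% bounds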
AP ELISA ortho: orthogonal test for alternative complement pathway inhibitors; Human serum alternative complement pathway, LPS-coated ELISA, C3 deposition; tested in compound mixtures; inhibition, % at 5 µM; 62,000 compounds, 0.08% hits; AID 1235;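 active = inhibition above 30% in each of the two pooled mixtures holding the compound, so the lower value exceeds 30%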
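Assay system: Human serum alternative complement pathway, C3 deposition on LPS-coated wells | Incubation: 1 h serum-compound exposure at 37 °C | Doses: 5 µM per compound in ten-compound mixtures | Read-out: Percent inhibition | Technique: ELISA with HRP anti-human C3 antibody, TMB substrate, absorbance 450 nm | Replication: Two pool placements per compound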
D1 allo mod: allosteric modulators of human D1 dopamine receptor; P21728; HEK293 D1, CRE-luciferase, dopamine EC30 potentiation; actives deviate in either direction; B-score at 10 µM; 58,000 compounds, 5.9% hits;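 active = luminescence count or its row- and column-corrected plate score outside the 99.7% band of the plate's sample wells, on either side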
Target sequence (P21728 whole entry, looked up): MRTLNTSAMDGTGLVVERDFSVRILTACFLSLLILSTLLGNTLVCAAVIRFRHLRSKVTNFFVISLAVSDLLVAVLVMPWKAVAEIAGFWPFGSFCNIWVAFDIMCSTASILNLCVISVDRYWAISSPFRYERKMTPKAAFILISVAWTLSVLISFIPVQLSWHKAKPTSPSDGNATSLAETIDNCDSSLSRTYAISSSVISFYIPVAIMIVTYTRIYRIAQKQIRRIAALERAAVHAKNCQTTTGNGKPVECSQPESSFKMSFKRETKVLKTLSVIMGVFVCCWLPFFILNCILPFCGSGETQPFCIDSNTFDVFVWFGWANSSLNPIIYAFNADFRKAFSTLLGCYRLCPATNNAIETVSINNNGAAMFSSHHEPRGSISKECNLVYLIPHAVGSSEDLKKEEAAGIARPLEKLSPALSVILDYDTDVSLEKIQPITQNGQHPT
D1 mod confirm: D1 receptor (human) allosteric modulation, confirmed; HEK293 D1 CRE-luciferase, dopamine EC30 potentiation; hits give high values; luminescence at 10 µM; 2,200 compounds, 88% hits; AID 642; shares compounds with D1 allo mod;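 active = luminescence in either of two replicates above the same-plate mean plus 3 SD of the low-dose dopamine control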
D1 ag no DA: activates D1 CRE-luciferase signal without dopamine present. HEK293 D1 CRE-luciferase, luminescence, no dopamine; hits give high values. 1,900 compounds, 0.8% hits. shares compounds with D1 allo mod. luminescence at 10 µM; in the data active = luminescence above about 3900
Isoprot counter: alters isoproterenol CRE-luciferase response in HEK293 cells; shares compounds with D1 allo mod; 2,200 compounds, 63% hits; luminescence at 10 µM; AID 647; HEK293 D1 CRE-luciferase, isoproterenol EC30 counter-screen; hits give high values;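 active = luminescence in either replicate above plate mean of wells with a partly effective reference agonist dose plus 3 SD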;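 note: isoproterenol raises cAMP through native beta-adrenoceptor Gs so signal bypasses D1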
Each line names hits and unclear results; the compound was inactive in the other large screens (follow-up assays come after a bar, where shown). This is one part of a sample in which hits are shown more often than they occur.

C/C=C/CSc1nc2c(c(=O)[nH]c(=O)n2C)n1CCC	D1 allo mod 14 | D1 mod confirm 14660 | D1 ag no DA inactive | Isoprot counter 3616
O=c1[nH]c2c(s1)C(c1ccco1)C1C3CCC(C3)C1S2 (stereo unspecified)	D1 allo mod 26 | D1 mod confirm 19088 | D1 ag no DA inactive | Isoprot counter 3752
COc1cccc(C(CC(=O)Nc2cccc3ccccc23)NC(=O)c2ccccc2)c1 (stereo unspecified)	none (no result: MMP13 inh, Candida biofilm, AP ELISA ortho, D1 allo mod)
COC(=O)[C@@H](N)CS	none (no result: MMP13 inh, AP ELISA ortho, D1 allo mod)
C/C=C/Cn1c(SC)nc2c1c(=O)[nH]c(=O)n2C	none
COc1ccc(-c2cc3nc(C)cc(NCCO)n3n2)cc1	none (no result: D1 allo mod)
CCOC(=O)CSC1=NC(=O)/C(=C\c2ccc(Cl)cc2)S1	none (no result: MMP13 inh, Candida biofilm, AP ELISA ortho, D1 allo mod)
CC(C)c1ccc(OCc2nc(-c3ccccn3)no2)c(Br)c1	none
CCNc1nc(Oc2ccc(C(=O)OCC)cc2)nc(SC)n1	none (no result: Candida biofilm)
COc1cccc(-c2nnc(NC(=O)c3ccc(S(=O)(=O)N4CC(C)OC(C)C4)cc3)o2)c1 (stereo unspecified)	D1 allo mod 2.8 (no result: Candida biofilm, hDAT+cocaine) | D1 mod confirm inactive | D1 ag no DA inactive | Isoprot counter inactive
Cc1ccccc1CNc1ccc(C(CC(N)=O)NC(=O)c2ccccc2)cc1[N+](=O)[O-] (stereo unspecified)	none (no result: MMP13 inh, Candida biofilm, AP ELISA ortho, D1 allo mod)
CCCC(=O)Nc1ccc(NC(=O)C2CC2)cn1	D1 allo mod 5.3 | D1 mod confirm 5976 | D1 ag no DA inactive | Isoprot counter inactive
NC(=O)C1CCN(c2nc(-c3ccccc3)nc3ccccc23)CC1	D1 allo mod 15 | D1 mod confirm 24116 | D1 ag no DA inactive | Isoprot counter 7580
CCN(c1nc(N)c(C(=O)N=C(N)N)nc1Cl)C(C)C	none (no result: MMP13 inh, Candida biofilm, AP ELISA ortho, D1 allo mod)
Cc1cccc(Nc2nc3c(c(=O)n(C)c(=O)n3C)n2Cc2ccccc2)c1	D1 allo mod 22 | D1 mod confirm 12460 | D1 ag no DA inactive | Isoprot counter 3228
Nc1c(Cl)cc(-c2csc(N3CCCC3c3nc4cc(Cl)c(N5CCCCC5)cc4n3CCOCCO)n2)cc1Cl (stereo unspecified)	none (no result: MMP13 inh, Candida biofilm, AP ELISA ortho, D1 allo mod)
Cc1ccc2c(c1)-c1cc(C)nn1C(c1ccc3c(c1)OCO3)N2 (stereo unspecified)	D1 allo mod 5.3 (no result: hDAT+cocaine) | D1 mod confirm 12540 | D1 ag no DA inactive | Isoprot counter 3656
CCOC(=O)c1c(NC(=O)c2nn(CC)cc2Br)c(C#N)cn1-c1ccccc1	D1 allo mod 6.7 | D1 mod confirm 8888 | D1 ag no DA inactive | Isoprot counter 3340
Cc1ccc(NC(=O)CSCC(=O)N2c3ccccc3CCc3ccccc32)cc1	none (no result: MMP13 inh, Candida biofilm, AP ELISA ortho, D1 allo mod)
CCNc1nc2c(c(=O)n(Cc3ccccc3)c(=O)n2C)n1Cc1ccccc1	hDAT+cocaine 3, D1 allo mod 4.4 (no result: Candida biofilm) | D1 mod confirm 8220 | D1 ag no DA inactive | Isoprot counter 3808
Cc1cc(Oc2ccccc2)nc(N)n1	D1 allo mod 4 | D1 mod confirm 9044 | Isoprot counter 2688
COc1ccc(NC(=O)CSc2nccn2-c2cccc(OC)c2)cc1	none
COc1ccc(CCNC(=O)c2cc(-c3ccccc3O)n[nH]2)cc1OC	hDAT+cocaine -9.6, D1 allo mod 4.4 | D1 mod confirm 8340 | D1 ag no DA inactive | Isoprot counter 3492
CCOC(=O)c1ccc(Oc2cc(C)nc(SC)n2)cc1	D1 allo mod 3 | D1 mod confirm 8484 | D1 ag no DA inactive | Isoprot counter inactive
COc1cccc(-c2csc3nnc(SCC(=O)c4ccc(NC(C)=O)cc4)n23)c1	D1 allo mod 3 | D1 mod confirm 9644 | D1 ag no DA inactive | Isoprot counter 3552
Clc1ccccc1N1CCN(c2ncnc3nc[nH]c23)CC1	none (no result: hDAT+cocaine, D1 allo mod)
Cc1cc(C)n2nc3nc(N4CCCC4)nc(-c4ccccc4)c3c2n1	D1 allo mod 4.8 (no result: hDAT+cocaine) | D1 mod confirm 7140 | D1 ag no DA inactive | Isoprot counter 3364
COC(=O)c1ccc(Oc2nc(C)cc(Oc3ccccc3)n2)cc1	none (no result: Candida biofilm)
CCOC(=O)c1cccnc1SCC(=O)NCc1ccccc1	none (no result: MMP13 inh, AP ELISA ortho, D1 allo mod)
CCOC(=O)N1CCN(C(=O)COc2ccccc2OC)CC1	none
CCCCCOc1ccccc1C(=O)NCCC(=O)O	none (no result: MMP13 inh, AP ELISA ortho, D1 allo mod)
Cc1[nH]n(-c2ccccc2)c(=O)c1S(=O)(=O)c1ccccc1	D1 allo mod 4.1 | D1 mod confirm 11060 | D1 ag no DA inactive | Isoprot counter inactive

High-throughput results deposited in PubChem by several laboratories.
